We go through eleven molecules from ChEMBL document CHEMBL1275291, “Design, synthesis and in vitro evaluation of antitubercular and antimicrobial activity of some novel pyranopyrimidines” (2010).

Values after ≈ are worked out from the molar mass of the structure shown.

Holding throughout (assay type): functional
One experiment concerns Staphylococcus aureus. As to the kind of experiment: Antimicrobial activity against Staphylococcus aureus ATCC 25923 after 24 hrs by serial dilution method. Conditions: ATCC 25923, 24 h.
The test system of the next experiment is Aspergillus niger. As to the kind of experiment: Antimicrobial activity against Aspergillus niger MTCC 282 after 24 hrs by serial dilution method.
The test system of experiment [1] is Mycobacterium tuberculosis. As to the kind of experiment: Antitubercular activity against Mycobacterium tuberculosis H37Rv ATCC 27294 by agar microdilution method. The essentials:
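Twofold dilutions in Middlebrook 7H10 agar with OADC supplement, 3 mL per well in 24-well plates, in duplicate. Final concentrations 1000, 500, 250, 125 and 62.5. Known CFU of H37Rv culture dispensed on top of agar in a negative-pressure biosafety hood. Incubated at 37 °C in a CO2 incubator. MIC read as the lowest concentration completely inhibiting growth and colony formation.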

For another experiment, the system named is Escherichia coli. As to the kind of experiment: Antimicrobial activity against Escherichia coli ATCC 25922 after 24 hrs by serial dilution method. The conditions noted are these: ATCC 25922, 24 h.
A further experiment has as its system Pseudomonas aeruginosa. As to the kind of experiment: Antimicrobial activity against Pseudomonas aeruginosa MTCC 441 after 24 hrs by serial dilution method. Conditions: MTCC 441, 24 h.
A further experiment has as its system Streptococcus pyogenes. Nature of the experiment: Antimicrobial activity against Streptococcus pyogenes MTCC 443 after 24 hrs by serial dilution method. Conditions: MTCC 443, 24 h.

For the molecule `COc1ccc(C2C(C#N)=C(N)Oc3c2ccc2ccccc32)cc1` (stereo not given), the MIC – broadly, the lowest concentration found to suppress growth – against Staphylococcus aureus was determined as 500 mg/L (≈ 1520 µM); in the experiment with Aspergillus niger (MTCC 282, 24 h) it was 500 mg/L (≈ 1520 µM); in experiment [1], 1000 mg/L (≈ 3050 µM); with Escherichia coli it was 500 mg/L (≈ 1520 µM); against Pseudomonas aeruginosa, 1000 mg/L (≈ 3050 µM); against Streptococcus pyogenes, 500 mg/L (≈ 1520 µM).
`O=C(O)c1cn(C2CC2)c2cc(N3CCNCC3)c(F)cc2c1=O` [CIPROFLOXACIN]: the values for the MIC against Staphylococcus aureus, in the experiment on Escherichia coli and against Streptococcus pyogenes were 50 mg/L (≈ 151 µM), 25 mg/L (≈ 75.4 µM) and 50 mg/L (≈ 151 µM), respectively.
Consider `COc1ccc(C2C(C#N)=C(N)Oc3ccccc32)cc1` (stereo not given), for which the MIC against Staphylococcus aureus is 250 mg/L (≈ 898 µM); with Aspergillus niger (MTCC 282, 24 h) it was 1000 mg/L (≈ 3590 µM); in experiment [1], 500 mg/L (≈ 1800 µM); in the experiment with Escherichia coli it was 500 mg/L (≈ 1800 µM); in the experiment with Pseudomonas aeruginosa, 500 mg/L (≈ 1800 µM); with Streptococcus pyogenes, 250 mg/L (≈ 898 µM).
As for `CO[C@H]1/C=C/O[C@@]2(C)Oc3c(C)c(O)c4c(O)c(c(/C=N/N5CCN(C)CC5)c(O)c4c3C2=O)NC(=O)/C(C)=C\C=C\[C@H](C)[C@H](O)[C@@H](C)[C@@H](O)[C@@H](C)[C@H](OC(C)=O)[C@@H]1C` [RIFAMPIN], in experiment [1], the MIC was found to be 40 mg/L (≈ 48.6 µM).
Turning to `COc1ccc(C2C(C#N)=C(N)Oc3cc(O)ccc32)cc1` (stereo not given), the MIC worked out at 125 mg/L (≈ 425 µM) in the experiment with Staphylococcus aureus; 500 mg/L (≈ 1700 µM) with Aspergillus niger (MTCC 282, 24 h); 250 mg/L (≈ 849 µM) in experiment [1]; 250 mg/L (≈ 849 µM) against Escherichia coli; 250 mg/L (≈ 849 µM) in the experiment with Pseudomonas aeruginosa; 125 mg/L (≈ 425 µM) in the experiment with Streptococcus pyogenes.
With `CC1(C)S[C@@H]2[C@H](NC(=O)[C@H](N)c3ccccc3)C(=O)N2[C@H]1C(=O)O` [AMPICILLIN], the minimal inhibitory concentration (MIC) turned out to be 100 mg/L (≈ 286 µM) with Staphylococcus aureus, 100 mg/L (≈ 286 µM) against Escherichia coli, 100 mg/L (≈ 286 µM) against Pseudomonas aeruginosa and 250 mg/L (≈ 715 µM) in the experiment on Streptococcus pyogenes.
Take `COc1ccc(C2C(C#N)=C(N)Oc3c2ccc2cccnc32)cc1` (stereo not given): the MIC in the experiment with Staphylococcus aureus is 125 mg/L (≈ 380 µM); with Aspergillus niger (MTCC 282, 24 h) it was 500 mg/L (≈ 1520 µM); in experiment [1], 250 mg/L (≈ 759 µM); in the experiment with Escherichia coli, 250 mg/L (≈ 759 µM); against Pseudomonas aeruginosa, 250 mg/L (≈ 759 µM); against Streptococcus pyogenes, 125 mg/L (≈ 380 µM).
For NYSTATIN, 100 mg/L was the least that counted as inhibitory against Aspergillus niger (MIC).
For `COc1ccc(C2C(C#N)=C(N)Oc3ccc4ccccc4c32)cc1` (stereo not given), the MIC against Staphylococcus aureus stood at 250 mg/L (≈ 761 µM); in the experiment on Aspergillus niger (MTCC 282, 24 h), 1000 mg/L (≈ 3050 µM); in experiment [1], 1000 mg/L (≈ 3050 µM); with Escherichia coli, 150 mg/L (≈ 457 µM); against Pseudomonas aeruginosa, 500 mg/L (≈ 1520 µM); against Streptococcus pyogenes, 250 mg/L (≈ 761 µM).
In turn, `COC1=CC(=O)C[C@@H](C)[C@]12Oc1c(Cl)c(OC)cc(OC)c1C2=O` [GRISEOFULVIN] displayed an MIC against Aspergillus niger (MTCC 282, 24 h) of 100 mg/L (≈ 283 µM).
For the molecule `COc1ccc(C2c3ccc4cccnc4c3Oc3[nH]c(=O)nc(N)c32)cc1` (stereo not given), the MIC against Staphylococcus aureus is 62.5 mg/L (≈ 168 µM); in the experiment with Aspergillus niger (MTCC 282, 24 h), 250 mg/L (≈ 671 µM); with Escherichia coli, 125 mg/L (≈ 336 µM); with Pseudomonas aeruginosa, 125 mg/L (≈ 336 µM); in the experiment on Streptococcus pyogenes, 125 mg/L (≈ 336 µM).
